Legend:
Details in all cases: stereoisomer not certain
[1] = molecular target: T1, UniProt Q8VF52
T1 sequence (whole entry): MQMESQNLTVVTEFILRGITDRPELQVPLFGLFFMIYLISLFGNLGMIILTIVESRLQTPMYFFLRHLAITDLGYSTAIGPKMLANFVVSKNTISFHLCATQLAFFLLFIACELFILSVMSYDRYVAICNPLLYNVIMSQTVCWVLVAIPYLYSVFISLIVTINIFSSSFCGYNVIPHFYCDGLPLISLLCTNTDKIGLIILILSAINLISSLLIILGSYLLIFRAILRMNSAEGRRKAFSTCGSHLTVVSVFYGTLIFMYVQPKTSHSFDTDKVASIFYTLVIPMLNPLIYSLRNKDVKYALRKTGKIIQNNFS
Method in brief: (§1)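 Assay methods differ from source to source, frequently being transient luciferase assays in mammalian cell lines. For each receptor–molecule pair, the label responsive (active) applies when the original authors judged the measured signal statistically different from baseline, and non-responsive (inactive) applies otherwise.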

[2] = molecular target: T2, UniProt Q8VFM8
T2 sequence (whole entry): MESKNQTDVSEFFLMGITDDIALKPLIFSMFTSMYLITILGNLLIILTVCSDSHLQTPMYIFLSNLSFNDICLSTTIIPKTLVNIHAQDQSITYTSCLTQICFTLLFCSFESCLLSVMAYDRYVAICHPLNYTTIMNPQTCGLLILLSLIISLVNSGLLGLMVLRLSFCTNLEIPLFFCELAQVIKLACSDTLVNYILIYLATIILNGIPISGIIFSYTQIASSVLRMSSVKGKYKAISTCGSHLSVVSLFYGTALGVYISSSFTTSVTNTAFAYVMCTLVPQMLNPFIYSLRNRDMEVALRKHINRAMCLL
Method in brief: as §1

[3] = molecular target: T3, UniProt Q8VFP5
T3 sequence (whole entry): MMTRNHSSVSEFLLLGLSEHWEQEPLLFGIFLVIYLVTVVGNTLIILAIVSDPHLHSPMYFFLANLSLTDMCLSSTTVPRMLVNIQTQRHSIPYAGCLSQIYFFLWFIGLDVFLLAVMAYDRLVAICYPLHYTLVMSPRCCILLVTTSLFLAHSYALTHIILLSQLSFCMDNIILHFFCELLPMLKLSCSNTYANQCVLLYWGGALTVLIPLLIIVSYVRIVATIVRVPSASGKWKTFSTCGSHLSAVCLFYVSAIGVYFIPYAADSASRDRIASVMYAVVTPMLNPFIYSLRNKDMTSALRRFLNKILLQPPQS
Method in brief: as §1

[4] = molecular target: T4, UniProt Q8VG01
T4 sequence (whole entry): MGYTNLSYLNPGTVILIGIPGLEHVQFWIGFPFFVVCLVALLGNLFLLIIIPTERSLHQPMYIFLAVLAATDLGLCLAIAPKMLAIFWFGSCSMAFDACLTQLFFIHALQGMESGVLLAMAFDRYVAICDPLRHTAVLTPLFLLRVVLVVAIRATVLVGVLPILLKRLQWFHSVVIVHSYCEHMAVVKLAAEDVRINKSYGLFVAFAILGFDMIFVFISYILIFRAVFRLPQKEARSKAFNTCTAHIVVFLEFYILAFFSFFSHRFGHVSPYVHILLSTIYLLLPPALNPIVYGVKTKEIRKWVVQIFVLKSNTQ
Method in brief: as §1

[5] = molecular target: T5, UniProt Q8VG27
T5 sequence (whole entry): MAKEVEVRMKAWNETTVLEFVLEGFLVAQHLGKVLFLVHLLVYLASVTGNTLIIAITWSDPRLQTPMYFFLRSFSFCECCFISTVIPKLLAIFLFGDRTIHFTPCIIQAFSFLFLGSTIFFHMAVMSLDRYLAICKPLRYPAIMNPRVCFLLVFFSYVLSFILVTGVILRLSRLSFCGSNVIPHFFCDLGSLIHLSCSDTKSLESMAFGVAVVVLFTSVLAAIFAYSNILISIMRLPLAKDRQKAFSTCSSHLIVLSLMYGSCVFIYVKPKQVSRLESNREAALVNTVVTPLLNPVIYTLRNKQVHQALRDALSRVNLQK
Method in brief: as §1

[6] = molecular target: T6, UniProt Q8VG53
T6 sequence (whole entry): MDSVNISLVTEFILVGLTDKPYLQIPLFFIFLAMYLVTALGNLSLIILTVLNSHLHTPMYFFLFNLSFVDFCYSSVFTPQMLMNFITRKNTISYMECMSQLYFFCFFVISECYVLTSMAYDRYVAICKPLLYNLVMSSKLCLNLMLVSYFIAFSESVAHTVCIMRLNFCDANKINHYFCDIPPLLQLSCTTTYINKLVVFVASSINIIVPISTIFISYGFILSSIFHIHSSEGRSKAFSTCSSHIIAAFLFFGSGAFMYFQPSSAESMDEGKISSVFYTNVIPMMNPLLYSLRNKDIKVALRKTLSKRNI
Method in brief: as §1

[7] = molecular target: T7, UniProt Q8VG64
T7 sequence (whole entry): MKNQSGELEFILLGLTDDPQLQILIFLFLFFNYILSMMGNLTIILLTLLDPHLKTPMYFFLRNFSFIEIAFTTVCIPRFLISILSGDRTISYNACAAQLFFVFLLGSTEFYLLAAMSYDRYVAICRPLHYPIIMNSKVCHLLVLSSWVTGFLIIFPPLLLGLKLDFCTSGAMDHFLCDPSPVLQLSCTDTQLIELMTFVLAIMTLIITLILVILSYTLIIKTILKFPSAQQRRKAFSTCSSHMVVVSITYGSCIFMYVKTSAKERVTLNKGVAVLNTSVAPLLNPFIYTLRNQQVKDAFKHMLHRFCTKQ
Method in brief: as §1

[8] = molecular target: T8, UniProt Q8VGB9
T8 sequence (whole entry): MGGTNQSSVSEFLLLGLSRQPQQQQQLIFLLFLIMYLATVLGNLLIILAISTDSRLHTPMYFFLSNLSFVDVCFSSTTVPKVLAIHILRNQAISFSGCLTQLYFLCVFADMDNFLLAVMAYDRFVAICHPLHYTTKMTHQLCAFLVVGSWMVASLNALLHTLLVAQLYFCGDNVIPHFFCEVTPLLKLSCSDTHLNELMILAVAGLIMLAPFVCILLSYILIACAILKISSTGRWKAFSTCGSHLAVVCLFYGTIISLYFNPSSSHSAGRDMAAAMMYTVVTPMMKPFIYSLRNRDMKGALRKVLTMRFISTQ
Method in brief: as §1

[9] = molecular target: T9, UniProt Q8VGC6
T9 sequence (whole entry): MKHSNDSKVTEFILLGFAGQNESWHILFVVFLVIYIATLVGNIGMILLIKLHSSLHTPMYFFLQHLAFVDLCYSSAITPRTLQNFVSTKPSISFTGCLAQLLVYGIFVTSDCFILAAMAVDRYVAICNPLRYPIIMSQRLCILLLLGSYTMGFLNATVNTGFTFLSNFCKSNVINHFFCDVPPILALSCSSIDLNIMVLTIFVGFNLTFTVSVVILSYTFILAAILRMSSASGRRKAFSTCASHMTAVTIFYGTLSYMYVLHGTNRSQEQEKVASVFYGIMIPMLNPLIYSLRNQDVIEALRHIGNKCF
Method in brief: as §1

[10] = molecular target: T10, UniProt Q8VGJ3
T10 sequence (whole entry): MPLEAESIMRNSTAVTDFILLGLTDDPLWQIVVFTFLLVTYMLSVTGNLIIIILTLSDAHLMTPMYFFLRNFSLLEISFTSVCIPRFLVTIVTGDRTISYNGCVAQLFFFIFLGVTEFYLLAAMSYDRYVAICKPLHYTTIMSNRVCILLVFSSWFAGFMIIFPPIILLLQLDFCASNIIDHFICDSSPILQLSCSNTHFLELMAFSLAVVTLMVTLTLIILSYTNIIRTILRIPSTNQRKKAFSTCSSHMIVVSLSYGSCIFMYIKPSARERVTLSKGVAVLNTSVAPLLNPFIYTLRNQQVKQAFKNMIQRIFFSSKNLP
Method in brief: as §1

Measured: odorant receptor agonist call

CCCCCCC(Br)C(=O)O (stereo not given)
active: [4]
inactive: [1] | [2] | [3] | [5] | [6] | [7] | [8] | [9] | [10]

— the M2OR odorant receptor database
